Experimental data as given in ChEMBL document CHEMBL4028856, “Discovery of Small Molecules Targeting the Synergy of Cardiac Transcription Factors GATA4 and NKX2-5” (J Med Chem, 2017).
Activity calls are given as the source filed them. No cut-off for these calls is given here.

What was measured:
[1] = target: T1, GATA4/NKX2-5 (Rattus norvegicus) (UniProt P46152+O35767); experiment: Inhibition of GATA4/NKX2-5 interaction in neonatal rat ventricular cardiomyocytes assessed as decrease in basal mRNA level of ANP at 10 uM after 24 hrs by real-time PCR analysis
Outline: (§1)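 Neonatal rat ventricular myocytes (2–4-day-old Sprague-Dawley or Wistar), preplated, seeded on 6-well plates, moved to complete serum-free medium next day and cultured 24 h. Compounds (10–100 μM) added 1 h before 100 nM endothelin-1 or none; ANP and BNP mRNA quantified by RT-PCR at 24 h, normalized to 18S RNA, relative to vehicle; mean ± SD, n = 3–6.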

[2] = target: Homeobox protein Nkx-2.5 (Mus musculus) (UniProt P42582); experiment: Inhibition of binding of mouse NKX2-5 to [32P]-double stranded oligonucleotide expressed in African green monkey COS-1 cells at 50 uM preincubated for 10 mins followed by [32P]-double stranded oligonucleotide addition measured after 20 mins by EMSA method; type: cell-based
Chain of Homeobox protein Nkx-2.5 (Mus musculus) (P42582 whole entry): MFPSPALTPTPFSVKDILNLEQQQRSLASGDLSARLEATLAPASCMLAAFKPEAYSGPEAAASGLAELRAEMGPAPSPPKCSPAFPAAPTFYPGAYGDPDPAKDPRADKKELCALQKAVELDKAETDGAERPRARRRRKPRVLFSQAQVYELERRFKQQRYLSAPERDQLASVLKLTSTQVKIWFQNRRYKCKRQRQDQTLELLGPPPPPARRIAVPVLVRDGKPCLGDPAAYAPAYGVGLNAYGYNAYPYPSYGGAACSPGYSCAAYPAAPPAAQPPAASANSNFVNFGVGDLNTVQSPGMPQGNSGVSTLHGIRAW
Outline: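 Nuclear extracts from COS-1 cells transfected with pMT2-GATA4 or pMT2-NKX2-5 (harvested 48 h) preincubated 10 min with 50 μM compound, then 20 min with 32P-labeled GATA4- or NKX2-5-site probe; native 5% PAGE, phosphorimager quantitation; antibody supershift controls; mean ± SD, n = 3–5.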

[3] = target: Glycogen synthase kinase-3 beta (Homo sapiens) (UniProt P49841); experiment: Inhibition of human GSK3-beta at 30 uM
Chain of Glycogen synthase kinase-3 beta (Homo sapiens) (P49841 whole entry, looked up): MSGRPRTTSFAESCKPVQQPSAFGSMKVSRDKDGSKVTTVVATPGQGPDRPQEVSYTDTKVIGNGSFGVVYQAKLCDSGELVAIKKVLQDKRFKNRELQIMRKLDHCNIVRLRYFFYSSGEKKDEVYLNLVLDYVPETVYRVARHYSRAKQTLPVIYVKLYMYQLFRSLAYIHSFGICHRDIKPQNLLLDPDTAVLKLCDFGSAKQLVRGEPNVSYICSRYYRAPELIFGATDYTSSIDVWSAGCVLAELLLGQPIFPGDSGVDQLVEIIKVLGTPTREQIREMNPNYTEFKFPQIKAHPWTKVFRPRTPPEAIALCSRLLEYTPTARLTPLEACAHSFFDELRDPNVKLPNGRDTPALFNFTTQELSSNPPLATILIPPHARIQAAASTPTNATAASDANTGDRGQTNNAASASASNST
Outline: (§2)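 48-kinase profiling panel; compounds tested at 30 μM in duplicate.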

[4] = Induction of apoptosis in endothelin-1 induced neonatal rat ventricular cardiomyocytes at 50 uM measured after 24 hrs by TUNEL assay; type: cell-based; conditions: cardiac muscle cell
Outline: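 Neonatal rat cardiomyocytes on 8-well chamber slides treated 24 h at 50 μM; apoptotic cells detected by TUNEL with peroxidase in situ kit.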

[5] = Induction of aggregation of compounds at 100 uM by nephalometric method
[6] = target: Transcription factor GATA-4 (Mus musculus) (UniProt Q08369); experiment: Inhibition of mouse GATA4-driven transactivation of luciferase reporter construct containing BNP minimal promoter with tandem GATA-site on -90 bp expressed in African green monkey COS-1 cells after 30 hrs by luminometer; type: cell-based
Chain of Transcription factor GATA-4 (Mus musculus) (Q08369 whole entry): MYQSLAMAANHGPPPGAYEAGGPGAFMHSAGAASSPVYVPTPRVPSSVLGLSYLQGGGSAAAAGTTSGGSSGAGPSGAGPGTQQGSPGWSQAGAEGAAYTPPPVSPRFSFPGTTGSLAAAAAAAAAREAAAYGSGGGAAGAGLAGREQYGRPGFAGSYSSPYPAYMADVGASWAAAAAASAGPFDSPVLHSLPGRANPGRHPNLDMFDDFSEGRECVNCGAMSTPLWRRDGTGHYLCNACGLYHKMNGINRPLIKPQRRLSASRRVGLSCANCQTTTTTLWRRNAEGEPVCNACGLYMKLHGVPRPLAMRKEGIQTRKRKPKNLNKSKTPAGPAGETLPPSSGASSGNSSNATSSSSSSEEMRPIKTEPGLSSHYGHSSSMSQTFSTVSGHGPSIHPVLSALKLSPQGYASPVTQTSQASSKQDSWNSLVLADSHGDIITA
Outline: (§3)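 COS-1 cells co-transfected with firefly luciferase driven by BNP minimal or −90 bp BNP promoter, Renilla pRL-TKd238, and pMT2-GATA4 or empty pMT2. Compounds added 6 h post-transfection in 0.1% DMSO, refreshed with medium at 24 h; lysis at 30 h; dual-luciferase, firefly/Renilla normalized to vehicle; triplicate wells.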

[7] = Drug metabolism in embryoid body differentiation medium assessed as formation of N-[4-(Ethylamino)phenyl]-5-methyl-3-phenylisoxazole-4-carboxamide at 3 to 5 uM measured after 10 days by HPLC/MS method; type: physicochemical; conditions: 240 h
Outline: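 Mouse embryonic stem cells exposed 5 and 10 days to 3 or 5 μM, with DMSO and EB differentiation medium blanks. Medium extracted with chloroform; cells pelleted, saline-washed twice, sonicated in chloroform. UPLC-ESI(+)-QTOF/MS, BEH C18, 0.1% formic acid water/acetonitrile gradient 7–80% B over 5 min, 0.6 mL/min, 40 °C.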

[8] = target: T1, GATA4/NKX2-5 (Rattus norvegicus); experiment: Inhibition of GATA4/NKX2-5 interaction in neonatal rat ventricular cardiomyocytes assessed as decrease in endothelin-1 induced mRNA level of ANP at 10 uM preincubated for 1 hr followed by endothelin-1 addition measured after 23 hrs by real-time PCR analysis; outline: as §1
[9] = target: T2, GATA4/NKX2-5 (Mus musculus) (UniProt Q08369+P42582); experiment: (§4) Inhibition of mouse GATA4/NKX2-5 transcriptional synergy expressed in African green monkey COS-1 cells measured after 30 hrs by dual luciferase reporter gene assay; type: cell-based
Outline: (§5)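 COS-1 cells co-transfected (Fugene 6, DNA:reagent 1:3) with p3xNKE-luc, Renilla pRL-TKd238 control, and pMT2-GATA4, pMT2-NKX2-5, both, or empty pMT2; DNA balanced with pMT2. Compounds added 6 h post-transfection in 0.1% DMSO, medium renewed at 24 h, lysis at 30 h. Dual-luciferase read-out, firefly/Renilla normalized to vehicle; duplicate wells.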

GATA4/NKX2-5 = GATA4/NKX2-5 (Mus musculus, UniProt P42582+Q08369); experiment: as §4; type: cell-based; outline: as §5
Chain of GATA4/NKX2-5 (Q08369 whole entry): as above
Chain of GATA4/NKX2-5 (P42582 whole entry): as the sequence (P42582 whole entry) above

[10] = target: Rho-associated protein kinase 1 (Homo sapiens) (UniProt Q13464); experiment: Inhibition of human ROCK1 at 30 uM; outline: as §2
Chain of Rho-associated protein kinase 1 (Homo sapiens) (Q13464 2-1354 limits assumed): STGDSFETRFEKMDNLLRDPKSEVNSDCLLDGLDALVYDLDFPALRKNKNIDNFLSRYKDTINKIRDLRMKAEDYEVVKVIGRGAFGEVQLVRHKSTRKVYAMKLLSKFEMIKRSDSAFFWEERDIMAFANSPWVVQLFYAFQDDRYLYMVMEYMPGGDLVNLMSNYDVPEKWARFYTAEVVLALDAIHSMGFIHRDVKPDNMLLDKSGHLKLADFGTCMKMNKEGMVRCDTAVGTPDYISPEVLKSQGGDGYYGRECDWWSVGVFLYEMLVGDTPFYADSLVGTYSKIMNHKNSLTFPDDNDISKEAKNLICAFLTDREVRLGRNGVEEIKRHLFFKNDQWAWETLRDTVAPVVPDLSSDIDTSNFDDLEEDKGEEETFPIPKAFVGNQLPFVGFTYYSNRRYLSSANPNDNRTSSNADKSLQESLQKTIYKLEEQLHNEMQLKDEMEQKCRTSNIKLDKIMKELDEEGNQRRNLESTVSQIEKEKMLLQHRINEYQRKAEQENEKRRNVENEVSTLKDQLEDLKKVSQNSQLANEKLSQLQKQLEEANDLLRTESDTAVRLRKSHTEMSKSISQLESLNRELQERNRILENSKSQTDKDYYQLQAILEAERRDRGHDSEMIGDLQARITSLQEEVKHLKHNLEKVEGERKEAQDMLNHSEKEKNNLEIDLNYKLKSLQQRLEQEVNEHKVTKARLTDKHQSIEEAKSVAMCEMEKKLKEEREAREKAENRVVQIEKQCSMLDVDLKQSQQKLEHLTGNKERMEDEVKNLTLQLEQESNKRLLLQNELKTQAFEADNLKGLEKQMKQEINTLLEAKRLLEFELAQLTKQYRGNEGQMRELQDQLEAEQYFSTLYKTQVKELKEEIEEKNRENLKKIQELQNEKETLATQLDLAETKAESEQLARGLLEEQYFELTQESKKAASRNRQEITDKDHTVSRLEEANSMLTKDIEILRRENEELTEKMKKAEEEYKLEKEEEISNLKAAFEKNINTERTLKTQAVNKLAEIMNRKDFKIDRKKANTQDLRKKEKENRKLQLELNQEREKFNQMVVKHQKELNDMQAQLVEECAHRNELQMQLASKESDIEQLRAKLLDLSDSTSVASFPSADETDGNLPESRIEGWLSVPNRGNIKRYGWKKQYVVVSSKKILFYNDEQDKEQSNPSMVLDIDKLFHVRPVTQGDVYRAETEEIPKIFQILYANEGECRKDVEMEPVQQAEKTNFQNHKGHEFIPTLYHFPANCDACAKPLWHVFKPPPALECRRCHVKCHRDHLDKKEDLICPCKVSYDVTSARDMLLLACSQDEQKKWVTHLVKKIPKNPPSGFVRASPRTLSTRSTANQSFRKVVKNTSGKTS

[11] = target: T2, GATA4/NKX2-5 (Mus musculus); experiment: Inhibition of mouse GATA4/FLAG-tagged NKX2-5 interaction expressed in African green monkey COS-1 cells at 100 uM by coimmunoprecipitation method; type: cell-based
Outline: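 FLAG-NKX2-5 and GATA4 lysates from COS-1 cells incubated overnight at 4 °C with anti-FLAG agarose in Tris/NaCl/Triton lysis buffer with protease/phosphatase inhibitors; beads washed thrice, eluted by boiling, SDS-PAGE, immunoblotted for GATA4 and NKX2-5, ECL detection.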

[12] = Induction of necrosis in neonatal rat ventricular cardiomyocytes assessed as release of adenylate kinase at 50 uM measured after 24 hrs by bioluminescence assay; type: cell-based; conditions: cardiac muscle cell
Outline: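 Neonatal rat cardiomyocytes treated 24 h at 50 μM; adenylate kinase released into medium measured by ToxiLight bioluminescence on a luminometer; relative to vehicle, mean ± SD, n = 3.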

[13] = target: T1, GATA4/NKX2-5 (Rattus norvegicus); experiment: Inhibition of GATA4/NKX2-5 interaction in neonatal rat ventricular cardiomyocytes assessed as decrease in basal mRNA level of BNP at 10 uM after 24 hrs by real-time PCR analysis; outline: as §1
[14] = target: Growth hormone secretagogue receptor type 1 (Homo sapiens) (UniProt Q92847); experiment: Antagonist activity at human GHS-R at 10 uM by ELISA; conditions: in the assay text read “by calcium flux assay” for “by ELISA”
Chain of Growth hormone secretagogue receptor type 1 (Homo sapiens) (Q92847 whole entry): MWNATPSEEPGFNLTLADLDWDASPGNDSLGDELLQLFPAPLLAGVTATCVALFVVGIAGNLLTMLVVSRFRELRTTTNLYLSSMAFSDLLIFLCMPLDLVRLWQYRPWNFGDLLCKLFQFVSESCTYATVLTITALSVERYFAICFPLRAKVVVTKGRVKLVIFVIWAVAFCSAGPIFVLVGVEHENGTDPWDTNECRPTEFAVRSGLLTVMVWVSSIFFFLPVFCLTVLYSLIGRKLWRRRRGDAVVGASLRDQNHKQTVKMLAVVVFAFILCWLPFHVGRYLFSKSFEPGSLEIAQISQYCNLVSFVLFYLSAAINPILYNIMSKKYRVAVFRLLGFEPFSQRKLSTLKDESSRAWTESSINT
Outline: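 GPCR profiling panel of cell-based functional assays covering 165 GPCRs; agonist mode tested at 12.5 μM and antagonist mode at 10 μM, in duplicate.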

[15] = target: Transcription factor GATA-4 (Mus musculus) (UniProt Q08369); experiment: Inhibition of mouse GATA4-driven transactivation of luciferase reporter construct containing BNP minimal promoter expressed in African green monkey COS-1 cells after 30 hrs by luminometer; type: cell-based; outline: as §3
[16] = target: Transcription factor GATA-4 (Rattus norvegicus) (UniProt P46152); experiment: Inhibition of binding of GATA4 to [32P]-double stranded oligonucleotide in neonatal rat ventricular cardiomyocytes at 50 uM measured after 24 hrs by EMSA method
Chain of Transcription factor GATA-4 (Rattus norvegicus) (P46152 whole entry): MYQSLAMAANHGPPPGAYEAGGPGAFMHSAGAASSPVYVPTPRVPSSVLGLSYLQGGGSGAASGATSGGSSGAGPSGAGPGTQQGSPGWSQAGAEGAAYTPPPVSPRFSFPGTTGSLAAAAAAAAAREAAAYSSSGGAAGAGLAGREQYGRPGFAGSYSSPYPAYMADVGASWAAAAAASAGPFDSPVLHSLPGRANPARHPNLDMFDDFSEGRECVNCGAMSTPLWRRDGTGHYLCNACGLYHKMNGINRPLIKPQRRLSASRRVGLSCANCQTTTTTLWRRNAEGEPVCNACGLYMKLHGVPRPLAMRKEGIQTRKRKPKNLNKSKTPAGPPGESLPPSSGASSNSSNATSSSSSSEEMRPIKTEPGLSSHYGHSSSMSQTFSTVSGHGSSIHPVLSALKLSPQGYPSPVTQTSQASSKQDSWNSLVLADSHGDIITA
Outline: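 Neonatal rat cardiomyocytes treated 24 h with 50 μM; nuclear extracts incubated 20 min with [α-32P]dCTP Klenow-labeled GATA4- or NKX2-5-site oligonucleotide in HEPES/NaCl/KCl/MgCl2 buffer with poly(dI-dC); 5% native PAGE, phosphorimager; supershift with anti-GATA4/NKX2-5; relative to vehicle, mean ± SD, n = 3–5.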

[17] = target: T1, GATA4/NKX2-5 (Rattus norvegicus); experiment: Inhibition of GATA4/NKX2-5 interaction in neonatal rat ventricular cardiomyocytes assessed as decrease in endothelin-1 induced mRNA level of BNP at 10 uM preincubated for 1 hr followed by endothelin-1 addition measured after 23 hrs by real-time PCR analysis; outline: as §1
[18] = target: Mitogen-activated protein kinase 14 (Homo sapiens) (UniProt Q16539); experiment: Inhibition of human p38alpha MAPK at 30 uM; outline: as §2
Chain of Mitogen-activated protein kinase 14 (Homo sapiens) (Q16539 whole entry): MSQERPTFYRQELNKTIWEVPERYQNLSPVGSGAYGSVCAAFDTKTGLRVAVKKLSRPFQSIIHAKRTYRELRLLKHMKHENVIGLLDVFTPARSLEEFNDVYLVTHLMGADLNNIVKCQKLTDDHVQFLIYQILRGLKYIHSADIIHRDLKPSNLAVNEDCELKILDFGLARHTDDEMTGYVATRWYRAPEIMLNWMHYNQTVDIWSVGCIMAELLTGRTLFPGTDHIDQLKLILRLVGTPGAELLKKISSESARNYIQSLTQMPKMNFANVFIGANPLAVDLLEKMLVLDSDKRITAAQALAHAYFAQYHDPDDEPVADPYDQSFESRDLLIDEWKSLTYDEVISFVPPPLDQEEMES

- inhibition [1]: 81%
- inhibition [2]: inactive
- inhibition [3]: inactive
- inhibition [6]: Active
- Drug metabolism [7]: Metabolite_Detected
- inhibition [8]: 32%
- inhibition [9]: Dose-dependent effect
- IC50 (GATA4/NKX2-5): 3 µM
- inhibition [10]: inactive
- inhibition [11]: Active
- inhibition [13]: 75%
- inhibition [14]: 65.2%
- inhibition [15]: Active
- inhibition [16]: 29%
- inhibition [17]: 68%
- inhibition [18]: inactive
Structure (SMILES): CCN(CC)c1ccc(NC(=O)c2c(-c3ccccc3)noc2C)cc1
- Activity [4]: Non-Toxic
- Activity [5]: Active
- Activity [12]: Non-Toxic
